Active and inactive are the calls of the source. The rule behind the calls is not given here.

The nature of assay [1]: Induction of apoptosis in human RC-58T/h/SA#4 cells assessed as DR5 expression at 20 uM after 18 hrs by immunoblotting analysis relative to untreated control. The class given is functional. (In western blotting, separated proteins are transferred to a membrane and probed.)
The species named for assay [2] is Homo sapiens. Briefly: Induction of apoptosis in human RC-58T/h/SA#4 cells assessed as CHOP expression after 3 to 24 hrs by immunoblotting analysis relative to untreated control. The class given is functional, cell-based. The procedure, abridged: (§1)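 RC-58T/h/SA#4 cells seeded at 5 × 10^4 cells/mL and cultured 24 h, then given compound across a concentration series or at fixed dose over a time course. Lysates were quantified by BCA. 10 μg protein/lane run on 12% SDS-PAGE and transferred to nitrocellulose. Blots probed for p53, CHOP and β-actin with HRP secondary and ECL.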

The nature of assay [3]: Induction of apoptosis in human RC-58T/h/SA#4 cells assessed as p53 expression at 5 uM after 24 hrs by immunoblotting analysis relative to untreated control. It counts as functional. The procedure, abridged:
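RC-58T/h/SA#4 cells (DMEM, 10% FBS, 37 °C, 5% CO2) exposed to the compound over a concentration range or time course. Lysates run on 12% SDS-PAGE at 10 μg protein/lane, transferred to nitrocellulose and blocked with BSA. Blots probed overnight at 4 °C with anti-p53, then HRP secondary antibody, ECL detection; β-actin as loading control.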

Assay [4] can be described thus: Induction of apoptosis in human RC-58T/h/SA#4 cells assessed as p53 expression at 20 uM after 3 hrs by immunoblotting analysis relative to untreated control. The class given is functional. The procedure, abridged:
as §1

The species entered for assay [5] is Homo sapiens. Briefly: Induction of apoptosis in human RC-58T/h/SA#4 cells at 20 uM after 24 hrs by annexin-V/propidium iodide staining-based flow cytometry relative to control. It counts as functional, cell-based. The procedure, abridged: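 RC-58T/h/SA#4 cells seeded at 1 × 10^5 cells/mL in 6-well plates and given 20 μM compound and/or 100 ng/mL TRAIL for 24 h. Cells washed in ice-cold PBS, labelled with annexin V Alexa Fluor 488 for 30 min at 4 °C in the dark, then with PI. Annexin V-positive fraction counted by flow cytometry; three independent experiments, means ± SD, Student's t-test.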
A general note: A flow cytometer gives signals particle by particle.

Assay [6] in a line: Induction of apoptosis in human RC-58T/h/SA#4 cells assessed as accumulation at Sub-G1 phase at 20 uM after 24 hrs by annexin-V/propidium iodide staining-based flow cytometry (reference value: 4.8%). The class given is functional.

On to `CC(C)/C=C/C(=O)c1ccoc1`, for which the figures for the Ratio in assay [1], in assay [3] and in assay [4] were 1.5, 1.2 and 1, respectively. Further, the Activity entry is “Dose-dependent effect” in the assay listed under Homo sapiens [2] and 10.1% in assay [6]. The outcome in the assay filed under Homo sapiens [5] was Active.
